We go through 15 molecules from ChEMBL document CHEMBL1772940, “Design and synthesis of potent and selective aldose reductase inhibitors based on pyridylthiadiazine scaffold” (Eur J Med Chem, 2011).

SMILES strings stand for the structures.

The target of experiment [1] is Aldo-keto reductase family 1 member B1 (Rattus norvegicus, UniProt P07943). Kind of experiment: Inhibition of Wistar rat lens aldose reductase 2 by spectrophotometric analysis. Put shortly: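 Partially purified lens enzyme (homogenized in cold water, centrifuged 30 min at 0–4 °C, ammonium sulfate 40/50/75% cuts). Mix without DL-glyceraldehyde was preincubated 10 min at 32 °C; the NADPH drop was read at 340 nm at 32 °C in pH 6.2 phosphate, with the substrate-free rate subtracted. At least four concentrations (10^-4–10^-8 M), triplicate; IC50 from log concentration-response regression.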

Experiment [2] deals with Aldehyde reductase AKR1A1 (Rattus norvegicus). Kind of experiment: Inhibition of Wistar rat kidney aldehyde reductase at 50 uM by spectrophotometric analysis.

As usually defined, the IC50 is the concentration that inhibits the measured activity by half. The low end stands for greater potency, the high end for weaker potency. The term inhibition denotes the share of the control response that was lost under treatment. Low readings indicate a response near the control, high ones a response far below the control. `Cc1cnc2c(c1)S(=O)(=O)N(Cc1ccc(C(F)(F)F)cc1)CN2CC(=O)O` gave an IC50 in experiment [1] of 1000 nM. Further, the inhibition in experiment [2] turned out to be 20.5%.
In the same order, the values of `COc1ccc(CN2CN(CC(=O)O)c3ncc(Br)cc3S2(=O)=O)cc1` are 11300 nM and 27.9%.
Regarding `COc1ccc(CN2CN(CC(=O)O)c3ncc(Cl)cc3S2(=O)=O)cc1`, in experiment [1], half-maximal inhibition (IC50) was put at 6540 nM. For the same molecule, the inhibition in experiment [2] amounted to 32.3%.
For `O=C(O)CN1CN(Cc2cc(F)c(F)cc2F)S(=O)(=O)c2cc(Br)cnc21` the same measures were 66 nM and 44.2%.
For `O=C(O)CN1CN(Cc2ccc(C(F)(F)F)cc2)S(=O)(=O)c2cc(Br)cnc21` the same measures were 965 nM and 43.3%.
In turn, `O=C(O)CN1CN(Cc2cccc([N+](=O)[O-])c2)S(=O)(=O)c2cc(Br)cnc21` registered an IC50 in experiment [1] of 98 nM. Also, the inhibition in experiment [2] was determined as 31.5%.
`O=C(O)CN1CN(Cc2ccc(Br)cc2F)S(=O)(=O)c2cc(Cl)cnc21` gave an IC50 in experiment [1] of 44 nM. Also, the inhibition in experiment [2] is 36.6%.
Turning to `O=C(O)CN1CN(Cc2cccc([N+](=O)[O-])c2)S(=O)(=O)c2cc(Cl)cnc21`, the IC50 in experiment [1] was 93 nM. In experiment [2], this molecule displayed an inhibition of 40.2%.
For `Cc1cnc2c(c1)S(=O)(=O)N(Cc1cc(F)c(F)cc1F)CN2CC(=O)O` the same measures were 84 nM and 35.4%.
In experiment [1], `COc1ccc(CN2CN(CC(=O)O)c3ncc(C)cc3S2(=O)=O)cc1` showed an IC50 of 6270 nM. Besides, in experiment [2], the inhibition came out at 17.7%.
In the same order, the values of `Cc1cnc2c(c1)S(=O)(=O)N(Cc1ccc(Br)cc1F)CN2CC(=O)O` are 127 nM and 24.6%.
In the same order, the values of `O=C(O)CN1CN(Cc2ccc(Br)cc2F)S(=O)(=O)c2cc(Br)cnc21` are 69 nM and 44.9%.
In the same order, the values of `Cc1cnc2c(c1)S(=O)(=O)N(Cc1cccc([N+](=O)[O-])c1)CN2CC(=O)O` are 143 nM and 23.2%.
In experiment [1], `O=C(O)CN1CN(Cc2cc(F)c(F)cc2F)S(=O)(=O)c2cc(Cl)cnc21` registered an IC50 of 38 nM. Besides, in experiment [2], the inhibition came to 36.5%.
For `O=C(O)CN1CN(Cc2ccc(C(F)(F)F)cc2)S(=O)(=O)c2cc(Cl)cnc21` the same measures were 1010 nM and 42.3%.
